# Test results reported in article PMC7498158 (Journal of Medicinal Chemistry, 2020).
# What was measured:
# Type in all cases: biochemical
# mDAGLβ = target: T1, mDAGLβ (Mus musculus, UniProt Q91WC9); experiment: gel-based ABPP, mouse brain membrane proteome; conditions: 10 μM
# T1 sequence (Q91WC9 1-669): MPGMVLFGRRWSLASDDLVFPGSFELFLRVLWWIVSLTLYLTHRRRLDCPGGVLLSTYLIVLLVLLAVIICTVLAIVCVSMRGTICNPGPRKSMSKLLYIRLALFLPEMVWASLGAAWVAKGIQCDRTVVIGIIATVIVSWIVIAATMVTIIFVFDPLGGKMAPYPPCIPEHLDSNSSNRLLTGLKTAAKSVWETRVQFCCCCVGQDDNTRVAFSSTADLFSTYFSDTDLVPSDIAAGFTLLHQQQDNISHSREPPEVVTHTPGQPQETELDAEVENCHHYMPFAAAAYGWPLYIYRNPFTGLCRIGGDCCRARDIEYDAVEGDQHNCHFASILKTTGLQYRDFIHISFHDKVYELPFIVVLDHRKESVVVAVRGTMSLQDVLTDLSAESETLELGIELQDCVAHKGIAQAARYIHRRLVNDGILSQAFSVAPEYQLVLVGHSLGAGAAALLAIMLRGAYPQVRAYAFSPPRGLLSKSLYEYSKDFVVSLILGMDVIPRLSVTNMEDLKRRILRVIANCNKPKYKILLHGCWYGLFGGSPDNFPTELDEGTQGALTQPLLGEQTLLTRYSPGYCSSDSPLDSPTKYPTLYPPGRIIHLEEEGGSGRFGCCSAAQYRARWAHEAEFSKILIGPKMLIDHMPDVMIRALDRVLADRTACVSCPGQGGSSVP
# Summary of the method: (§1)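 Mouse brain was dounce-homogenized in 20 mM HEPES pH 7.2 with DTT, MgCl2 and benzonase. The membrane pellet from ultracentrifugation (100,000g, 45 min, 4 °C) was used at 2 μg/μL. It was preincubated with test compound in DMSO (30 min, rt), then labeled with MB064 (250 nM) or FP-TAMRA (500 nM) for 15 min at rt. Samples ran on 10% SDS-PAGE; fluorescence was normalized to Coomassie staining.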
# mFAAH = target: T2, mFAAH (Mus musculus, UniProt O08914); experiment: gel-based ABPP, mouse brain membrane proteome; conditions: 10 μM
# T2 sequence (O08914 1-579): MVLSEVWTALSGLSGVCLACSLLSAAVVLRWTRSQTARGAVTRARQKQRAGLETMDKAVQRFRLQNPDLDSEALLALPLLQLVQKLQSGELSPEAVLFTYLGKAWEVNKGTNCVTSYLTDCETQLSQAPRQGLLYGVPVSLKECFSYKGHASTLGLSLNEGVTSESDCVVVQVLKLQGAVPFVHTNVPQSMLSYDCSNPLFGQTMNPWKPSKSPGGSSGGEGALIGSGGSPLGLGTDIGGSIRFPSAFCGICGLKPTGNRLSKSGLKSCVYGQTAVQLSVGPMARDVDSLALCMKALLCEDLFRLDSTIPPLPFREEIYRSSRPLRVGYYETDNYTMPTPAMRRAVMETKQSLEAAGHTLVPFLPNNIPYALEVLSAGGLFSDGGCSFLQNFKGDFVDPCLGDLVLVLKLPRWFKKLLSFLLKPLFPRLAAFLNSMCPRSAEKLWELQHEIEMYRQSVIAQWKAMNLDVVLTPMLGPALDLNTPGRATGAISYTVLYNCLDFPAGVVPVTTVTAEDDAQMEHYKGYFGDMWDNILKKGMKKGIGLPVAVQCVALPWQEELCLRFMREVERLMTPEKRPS
# Summary of the method: as §1
# PLAAT4 = target: T3, PLAAT4 (Homo sapiens, UniProt Q9UL19)
# T3 sequence (Q9UL19 1-164): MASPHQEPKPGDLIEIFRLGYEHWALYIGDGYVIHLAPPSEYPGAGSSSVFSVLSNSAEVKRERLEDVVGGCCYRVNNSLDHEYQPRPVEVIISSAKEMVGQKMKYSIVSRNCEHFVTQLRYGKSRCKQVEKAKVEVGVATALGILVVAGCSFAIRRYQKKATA
# Summary of the method: (§2)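 Human PLAAT cDNA (C-terminal FLAG, pcDNA3.1) was PEI-transfected into HEK293T; cytosol came from a 100,000g spin. Cytosol was preincubated with test compound (30 min, rt), then MB064 (20 min, rt). Conditions: PLAAT2 0.25 μg/μL, 250 nM; PLAAT3 0.5 μg/μL, 250 nM; PLAAT4/5 1 μg/μL, 500 nM. In-gel fluorescence was normalized to Coomassie, in triplicate. Single-concentration screen or IC50 from dose–response curves.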
# PLAAT5 = target: T4, PLAAT5 (Homo sapiens, UniProt Q96KN8)
# T4 sequence (Q96KN8 1-279): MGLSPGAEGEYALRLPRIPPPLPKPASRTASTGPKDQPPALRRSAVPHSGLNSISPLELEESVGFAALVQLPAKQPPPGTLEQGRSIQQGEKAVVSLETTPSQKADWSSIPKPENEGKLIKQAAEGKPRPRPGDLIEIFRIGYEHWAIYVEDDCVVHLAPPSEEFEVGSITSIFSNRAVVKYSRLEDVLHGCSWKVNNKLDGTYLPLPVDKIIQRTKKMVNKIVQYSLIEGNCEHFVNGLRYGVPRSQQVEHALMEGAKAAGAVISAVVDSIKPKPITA
# Summary of the method: as §2
smiles,measurement,setting,value
"O=C(CCCc1ccccc1)C(=O)NCCc1ccc(Oc2ccccc2)cc1 [Compound 51, 2-Oxo-N-(4-phenoxyphenethyl)-5-phenylpentanamide]",inhibition of DAGLβ (in words),mDAGLβ,not inhibited
same,inhibition of FAAH (in words),mFAAH,not inhibited
same,increase in activity/potency for PLAAT4 compared to 25,PLAAT4,10 fold
same,higher potency for PLAAT5 than initial hit,PLAAT5,10 fold
